Screening results deposited in PubChem BioAssay by The Scripps Research Institute Molecular Screening Center.
Most compounds without a hit are left out; they make up all but 1.9% or so of the library.
M5 PAM: positive allosteric modulators of human muscarinic M5 receptor. activation, % at 3 µM. 360,000 tested, 0.3% active. P08912. CHO-K1 hM5, Fluo-8 calcium, ACh EC20 PAM; 0% = ACh EC20, 100% = ACh EC100. AID 624038;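 active means activation above the run cutoff, the mean activation of all test compounds plus 3 SD, cut at about 18% in these data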
Target sequence (P08912 whole entry, looked up): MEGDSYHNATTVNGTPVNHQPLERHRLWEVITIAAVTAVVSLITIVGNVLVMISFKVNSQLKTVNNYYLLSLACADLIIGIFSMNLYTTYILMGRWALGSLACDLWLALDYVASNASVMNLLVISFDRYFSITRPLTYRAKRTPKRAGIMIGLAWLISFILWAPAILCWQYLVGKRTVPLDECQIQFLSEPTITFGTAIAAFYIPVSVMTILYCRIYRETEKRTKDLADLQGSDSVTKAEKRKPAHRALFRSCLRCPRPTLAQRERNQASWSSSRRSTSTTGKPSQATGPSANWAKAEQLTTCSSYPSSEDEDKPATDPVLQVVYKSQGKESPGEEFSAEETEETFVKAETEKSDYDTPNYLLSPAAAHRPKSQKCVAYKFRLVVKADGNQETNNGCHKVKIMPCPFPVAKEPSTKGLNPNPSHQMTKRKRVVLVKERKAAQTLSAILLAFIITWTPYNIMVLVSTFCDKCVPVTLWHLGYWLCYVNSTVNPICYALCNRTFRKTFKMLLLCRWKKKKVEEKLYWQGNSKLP
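System: CHO-K1 cell line with stable human muscarinic M5 receptor expression | Also added: EC20 acetylcholine as agonist stimulus | Compound: One concentration, 3 µM final (nominal) | Timing: Fluo-8 loading 80 min at 37 °C plus 30 min room temperature | Measured by: Fluo-8 calcium dye fluorescence, kinetic read | Read-out basis: % activation, ACh-normalized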
M5 antag: CHRM5 antagonism in calcium assay | P08912 | CHO-hM5 cells, Fluo-8 calcium fluorescence, ACh EC80 | inhibition, % at 3 µM | 360,000 tested, 0.59% active;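 active means inhibition above a per-plate cutoff, the mean of that plate's test compounds plus 3 SD, cut at about 27% in these data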;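 further: 0% = acetylcholine EC80 with DMSO and 100% = DMSO without agonist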
M4 antag: blocks acetylcholine activation of human M4 receptor. 360,000 tested, 0.73% active. P08173. CHO-hM4 cells, ACh EC80, Fluo-8 calcium fluorescence. inhibition, % at 3 µM;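 active means inhibition above its plate's cutoff, the mean inhibition of sample wells plus 3 SD, cut at about 27% in these data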;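 further: 0% = acetylcholine EC80 with DMSO and 100% = DMSO without agonist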
CHRM4 PAM: CHRM4 positive allosteric modulation. AID 624126. activation, % at 3 µM. CHO-K1 hM4/Gqi5, Fluo-8 calcium fluorescence, ACh EC20; 0% = ACh EC20, 100% = maximal ACh. 360,000 tested, 0.4% active. P08173;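 active means activation above its plate's cutoff, the mean activation of sample wells plus 3 SD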
M4 ag: CHRM4 agonism in calcium assay | P08173 | CHO-K1 hM4/Gqi5, Fluo-8 calcium fluorescence; vehicle 0%, full acetylcholine response 100% | activation, % at 3 µM | 360,000 tested, 0.14% active | AID 624127;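 active means activation above the run mean over all test wells plus 3 SD, cut at about 32% in these data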;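 further: peak over basal fluorescence ratio per well then scaled between controls; 0% = DMSO wells and 100% = acetylcholine at EC100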
M5 ag: CHRM5 agonism in calcium assay; CHO-K1 hM5 cells, Fluo-8 calcium fluorescence; 0% DMSO wells, 100% maximal acetylcholine response; P08912; 360,000 tested, 0.19% active; activation, % at 3 µM;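 active means activation above the run's mean over test compounds plus 3 SD, cut at about 23% in these data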;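 further: signal is peak over basal fluorescence ratio across the kinetic read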
* = called active by the depositor.

For COC(=O)c1cccc(NC(=O)Nc2ccc(Cl)c(Cl)c2)c1 the results were M5 PAM -26.4, M5 antag 32.2*, M4 antag 11.9, CHRM4 PAM -8.3, M4 ag 26.7 and M5 ag 12.3.
Screening FC(F)Sc1ccc(NC(=S)NC2CCCC2)cc1 returned M5 PAM -17.7, M5 antag 5.5, M4 antag 10.8, CHRM4 PAM -12.0, M4 ag 13.1 and M5 ag 2.9.
Screening CC(C(=O)Nc1ccc2c(c1)OCCO2)c1ccc([N+](=O)[O-])cc1 (stereo not given) returned M5 PAM -10.6, M5 antag 1.4, M4 antag 2.6, CHRM4 PAM -9.9, M4 ag 17.1 and M5 ag 32.3*.
Screening Cc1cc(Cl)ccc1NC(=S)NCc1ccc(S(N)(=O)=O)cc1 returned M5 PAM -1.9, M5 antag 1.2, M4 antag 6.1, CHRM4 PAM -4.8, M4 ag 1.0 and M5 ag -3.2.
`O=C(O)c1nn(CC(=O)N2CCCCCC2)c(=O)c2ccccc12` gave M5 PAM 1.6, M5 antag 10.0, M4 antag 4.1, CHRM4 PAM -0.9, M4 ag 0.3 and M5 ag -0.7.
Screening COC(=O)C1=NN(c2ccc(C)cc2)C2(S1)SC(C(C)=O)=C(C)N2c1ccccc1 (stereo not given) returned M5 PAM 20.6*, M5 antag -0.5, M4 antag 22.2, CHRM4 PAM 0.0, M4 ag 1.8 and M5 ag -1.5.
Screening COc1cc(F)ccc1-c1csc(C(O)(c2ccccc2)C(F)(F)F)n1 (stereo not given) returned M5 PAM -12.9, M5 antag 6.5, M4 antag 10.3, CHRM4 PAM -12.5, M4 ag -0.9 and M5 ag -2.4.
`O=S(=O)(c1ccc(NC(=S)NCc2cccnc2)cc1)N1CCCCC1` gave M5 PAM -26.8, M5 antag 18.4, M4 antag 37.6*, CHRM4 PAM -14.7, M4 ag 31.8 and M5 ag 1.9.
CCOC(=O)C1CCN(C(=O)c2ccc(C)o2)CC1 was read as M5 PAM -2.5, M5 antag 7.2, M4 antag 100.1*, CHRM4 PAM 2.0, M4 ag 0.2 and M5 ag 3.5.
`Nc1ccc2c3c(cccc13)C(=O)N(c1ccccc1)C2=O` gave M5 PAM -20.0, M5 antag 23.4, M4 antag 30.6*, CHRM4 PAM -27.8, M4 ag 70.5* and M5 ag 44.7*.
COc1ccc(C=C(C(C)=O)C(=O)c2ccccc2)cc1 was read as M5 PAM -1.5, M5 antag 7.8, M4 antag 12.8, CHRM4 PAM -2.9, M4 ag 0.6 and M5 ag -6.4.
CCNc1sc(C(=O)c2cccs2)c(N)c1-c1nc2ccccc2s1 was read as M5 PAM -1.6, M5 antag 20.7, M4 antag 38.0*, CHRM4 PAM 1.8, M4 ag 3.2 and M5 ag 1.9.
Screening Cc1ccccc1OCc1nnc(SCc2nc3ccccc3c(=O)[nH]2)n1C returned M5 PAM -3.2, M5 antag 3.4, M4 antag 49.3*, CHRM4 PAM -14.7, M4 ag -0.8 and M5 ag 0.1.
Screening CC[C@@H](C)[C@H](NC(=O)OC(C)(C)C)c1nnc(S(=O)(=O)Cc2cc(C)ccc2C)o1 returned M5 PAM -1.9, M5 antag 7.5, M4 antag 47.8*, CHRM4 PAM -14.8, M4 ag 2.2 and M5 ag -2.9.
`COC(=O)CCCC[C@@H]1O[C@H](CCc2ccccc2)Cc2[nH]c(=S)[nH]c(=O)c21` gave M5 PAM -13.2, M5 antag 6.9, M4 antag -5.8, CHRM4 PAM -0.6, M4 ag 11.2 and M5 ag 5.5.
For COc1ccc(C(=O)Nc2cc(OC)c(Cl)cc2OC)cc1 the results were M5 PAM -1.9, M5 antag 17.4, M4 antag 0.4, CHRM4 PAM 0.3, M4 ag 0.1 and M5 ag -6.4.
For COCCNC(=S)N1CCN(c2cccc(C)c2C)CC1 the results were M5 PAM -17.3, M5 antag 27.6*, M4 antag 7.3, CHRM4 PAM -4.6, M4 ag 15.5 and M5 ag 1.0.
CCN(CCCNC(=O)CC(C(=O)N1CCc2ccccc21)n1ccnc1)c1cccc(C)c1 (stereo not given) was read as M5 PAM 0.4, M5 antag -0.5, M4 antag 0.2, CHRM4 PAM 3.4, M4 ag -2.2 and M5 ag -0.6.
Screening CCc1nc2c(OCc3ccc(Cl)cc3)cccn2c1N(C)C(=O)c1ccc(C)cc1 returned M5 PAM -7.4, M5 antag -2.1, M4 antag 1.1, CHRM4 PAM -7.1, M4 ag -1.0 and M5 ag -3.6.
Cc1cc(NC(=O)CSc2ccc3nnc(CCNC(=O)c4ccccc4)n3n2)no1 was read as M5 PAM -3.9, M5 antag 0.6, M4 antag -3.0, CHRM4 PAM 30.4*, M4 ag 0.9 and M5 ag -7.4.
For CC(=O)NC(c1cccc(F)c1)c1nc(-c2ccoc2)cs1 (stereo not given) the results were M5 PAM -0.6, M5 antag 0.3, M4 antag 1.8, CHRM4 PAM -3.7, M4 ag 0.5 and M5 ag 1.6.
For O/C(=C\c1nc2ccccc2[nH]1)c1cccs1 the results were M5 PAM 3.0, M5 antag 4.4, M4 antag -4.2, CHRM4 PAM 5.5, M4 ag 3.5 and M5 ag 1.1.
Screening CCN(C(=O)COC(=O)c1c(C)c(-c2ccccc2)nc2ccccc12)C1CCS(=O)(=O)C1 (stereo not given) returned M5 PAM -1.6, M5 antag -2.2, M4 antag 5.4, CHRM4 PAM -6.7, M4 ag 7.5 and M5 ag 25.1*.
For CC1CCN(CCCOc2ccc(OCc3ccccc3)cc2)CC1 the results were M5 PAM -21.2, M5 antag 7.7, M4 antag 23.2, CHRM4 PAM -17.9, M4 ag 7.4 and M5 ag -11.6.
Screening COC(=O)C1CCN(Cc2c(C(=O)N3C[C@@H](C)O[C@@H](C)C3)nc3ccc(Cl)cn23)CC1 returned M5 PAM 19.2*, M5 antag -17.7, M4 antag -8.5, CHRM4 PAM 11.7, M4 ag -0.2 and M5 ag -1.8.
